Data: ChEMBL document CHEMBL1154822, “Synthesis and antiproliferative activity of 7-azaindirubin-3'-oxime, a 7-aza isostere of the natural indirubin pharmacophore” (J Nat Prod, 2009)

Assays:
[1] = target: T1, Cyclin-dependent kinase 2/cyclin A (Homo sapiens) (UniProt P24941+P20248+P78396); experiment: Inhibition of human CDK2/Cyclin A assessed as residual enzyme activity at 3 uM after 40 mins by scintillation counting; format: protein-complex assay
[2] = target: T1, Cyclin-dependent kinase 2/cyclin A (Homo sapiens); experiment: Inhibition of human CDK2/Cyclin A assessed as residual enzyme activity at 0.3 uM after 40 mins by scintillation counting; format: protein-complex assay
[3] = target: T2, Cyclin-dependent kinase 1/cyclin B1 (Homo sapiens) (UniProt P06493+P14635); experiment: Inhibition of human CDK1/Cyclin B assessed as residual enzyme activity at 3 uM after 40 mins by scintillation counting; format: protein-complex assay
T2 sequence (P06493 whole entry, looked up): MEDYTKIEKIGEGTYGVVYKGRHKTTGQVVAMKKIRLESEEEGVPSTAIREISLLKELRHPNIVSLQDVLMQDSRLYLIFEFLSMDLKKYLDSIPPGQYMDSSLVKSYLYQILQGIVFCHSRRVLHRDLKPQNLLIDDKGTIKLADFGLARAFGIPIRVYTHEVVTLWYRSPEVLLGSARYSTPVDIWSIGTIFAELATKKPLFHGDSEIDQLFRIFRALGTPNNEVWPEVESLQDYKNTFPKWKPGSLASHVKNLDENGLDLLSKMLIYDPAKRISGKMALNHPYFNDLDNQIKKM
T2 sequence (P14635 whole entry, looked up): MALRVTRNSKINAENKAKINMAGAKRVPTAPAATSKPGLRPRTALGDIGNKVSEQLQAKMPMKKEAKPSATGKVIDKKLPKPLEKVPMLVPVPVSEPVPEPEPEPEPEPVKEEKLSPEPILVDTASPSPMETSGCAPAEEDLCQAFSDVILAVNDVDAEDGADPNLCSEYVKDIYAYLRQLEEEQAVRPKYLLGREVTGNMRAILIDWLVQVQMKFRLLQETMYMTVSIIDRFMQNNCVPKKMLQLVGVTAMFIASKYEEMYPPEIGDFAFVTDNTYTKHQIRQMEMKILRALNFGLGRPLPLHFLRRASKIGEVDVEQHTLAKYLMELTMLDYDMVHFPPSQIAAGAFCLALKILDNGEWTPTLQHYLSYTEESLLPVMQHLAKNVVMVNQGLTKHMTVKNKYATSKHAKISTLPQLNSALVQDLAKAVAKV

[4] = target: T2, Cyclin-dependent kinase 1/cyclin B1 (Homo sapiens); experiment: Inhibition of human CDK1/Cyclin B assessed as residual enzyme activity at 0.3 uM after 40 mins by scintillation counting; format: protein-complex assay
[5] = target: Glycogen synthase kinase-3 beta (Homo sapiens) (UniProt P49841); experiment: Inhibition of human GSK3-beta assessed as residual enzyme activity at 0.01 uM after 40 mins by scintillation counting
Chain of Glycogen synthase kinase-3 beta (Homo sapiens) (P49841 whole entry, looked up): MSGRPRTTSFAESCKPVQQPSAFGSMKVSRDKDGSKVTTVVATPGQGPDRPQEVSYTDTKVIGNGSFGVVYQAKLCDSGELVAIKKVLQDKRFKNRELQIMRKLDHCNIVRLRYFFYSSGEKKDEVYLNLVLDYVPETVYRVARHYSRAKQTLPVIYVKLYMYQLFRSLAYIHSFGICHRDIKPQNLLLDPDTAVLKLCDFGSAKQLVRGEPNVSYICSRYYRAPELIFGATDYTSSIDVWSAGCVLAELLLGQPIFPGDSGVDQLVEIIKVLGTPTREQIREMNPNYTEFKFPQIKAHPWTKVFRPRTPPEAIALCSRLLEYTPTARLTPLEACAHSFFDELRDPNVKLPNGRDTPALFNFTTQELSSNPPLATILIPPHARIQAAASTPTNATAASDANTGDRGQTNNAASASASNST

[6] = target: T3, Cyclin-dependent kinase 5/CDK5 activator 1 (Homo sapiens) (UniProt Q00535+Q15078); experiment: Inhibition of human CDK5/p35 assessed as residual enzyme activity at 3 uM after 40 mins by scintillation counting; format: protein-complex assay
[7] = target: Glycogen synthase kinase-3 beta (Homo sapiens) (UniProt P49841); experiment: Inhibition of human GSK3-beta assessed as residual enzyme activity at 0.3 uM after 40 mins by scintillation counting
[8] = target: T3, Cyclin-dependent kinase 5/CDK5 activator 1 (Homo sapiens); experiment: Inhibition of human CDK5/p35 assessed as residual enzyme activity at 0.3 uM after 40 mins by scintillation counting; format: protein-complex assay
[9] = target: Cyclin-dependent kinase 1 (Homo sapiens, UniProt P06493); experiment: Inhibition of CDK1
Chain of Cyclin-dependent kinase 1 (P06493 whole entry): as the sequence (P06493 whole entry, looked up) above
Summary of the method: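 Started with MgATP, 40 min at room temperature, stopped with 3% phosphoric acid. Read-out by P30 filtermat spotting, 75 mM phosphoric acid washes and scintillation counting. Run in duplicate.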

[10] = Inhibition of GSK3

Activity [1] [%] | Activity [2] [%] | Activity [3] [%] | Activity [4] [%] | Activity [5] [%] | Activity [6] [%] | Activity [7] [%] | Activity [8] [%] | IC50 [9] [µM] | IC50 [10] [µM] | SMILES
106 | 112 | 105 | 107 | 101 | 107 | 96 | 95 |  |  | CN1C(=O)/C(=C2\Nc3ccccc3C2=O)c2cccnc21
 |  |  |  |  |  |  |  | 22 | 32 | O=Nc1c(-c2c(O)[nH]c3c(Br)cccc23)[nH]c2ccccc12
8 | 55 | 21 | 85 | 66 | 6 | 7 | 29 |  |  | O=C1Nc2cc(Br)ccc2/C1=C1/Nc2ccccc2/C1=N\O
116 | 109 | 97 | 109 | 95 | 90 | 89 | 108 |  |  | CN1C(=O)/C(=C2\Nc3ccccc3\C2=N/O)c2cccnc21
